MPTP block – inhibitors of mitochondrial permeability transition pore; inhibition, % at 10 µM; isolated mouse mitochondria, Ca2+ swelling absorbance, 30 min; 360,000 tested, 1.4% active;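 active = inhibition of 50% or more, scaled per plate between neutral and stimulator controls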
ATG4B inhibitor – ATG4B (human) cysteine protease inhibition; AID 504462; ATG4B cleavage of LC3-PLA2, NBD-HPC fluorescence, 1 h; 340,000 tested, 0.51% active; inhibition, % at 8.33 µM; in the data active = inhibition above about 40%
Target sequence (Q9Y4P1 whole entry, looked up): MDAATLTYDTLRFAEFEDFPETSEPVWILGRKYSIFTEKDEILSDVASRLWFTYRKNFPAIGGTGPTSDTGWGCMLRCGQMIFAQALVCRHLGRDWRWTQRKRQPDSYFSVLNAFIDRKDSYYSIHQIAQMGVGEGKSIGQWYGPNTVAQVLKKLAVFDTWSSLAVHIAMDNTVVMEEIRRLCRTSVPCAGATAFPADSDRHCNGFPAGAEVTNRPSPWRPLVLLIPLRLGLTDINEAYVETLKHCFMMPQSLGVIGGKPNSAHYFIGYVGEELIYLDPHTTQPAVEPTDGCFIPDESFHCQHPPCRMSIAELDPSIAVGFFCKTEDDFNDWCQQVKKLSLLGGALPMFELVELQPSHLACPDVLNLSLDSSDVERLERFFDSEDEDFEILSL
SKN-1 inh – blocks SKN-1 activity in C. elegans; C. elegans VP596 Pgst-4::GFP/RFP ratio, acrylamide-induced, 24 h; inhibition, % at 21.8 µM; 360,000 tested, 0.49% active; AID 624304;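 active = interference check ratio from 0.5 to 1.5 plus GFP to RFP signal ratio inhibition reaching or exceeding a fixed threshold, cut at about 30% in these data, passing the limit was not always enough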
MT1-MMP act inh – inhibitors of human MT1-MMP activation. HT1080 RFP-PRO-GFP cells, GFP/RFP ratio fluorescence, overnight; percent of plate control window, DMSO zero. 360,000 tested, 0.061% active. GFP/RFP ratio change, % at 20 µM;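 active = GFP/RFP ratio change of at least 30% with cell ATP level not reduced by more than half and red fluorescence within 50% of control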
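Test system: HT1080 cells expressing an RFP-PRO-GFP fluorescent reporter construct / Compound dosing: single-point 20 µM compound, 1% DMSO / Schedule: cells overnight before dosing, compound overnight, 37 °C, 5% CO2 / Evaluation: GFP/RFP fluorescence ratio / Control set: DMSO and RFP-L50D-GFP cell wells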
Rh123 counter – mitochondrial membrane potential, counter-screen | shares compounds with MPTP block | isolated mitochondria, Rhodamine 123 fluorescence | inhibition, % at 10 µM | 5,000 tested, 78% active | AID 624504; in the data active = inhibition above about 22%
MPTP abs DR – MPTP inhibition, dose response swelling confirmation | shares compounds with MPTP block | isolated mitochondria swelling, absorbance | IC50, µM | 780 tested, 58% active | AID 651561; in the data active = IC50 below about 20 µM
MPTP counter DR – MPTP inhibitor counter-screen activity, dose response; shares compounds with MPTP block; isolated mitochondria counterscreen, fluorescence read-out; IC50, µM; 780 tested, 49% active; in the data active = IC50 below about 80 µM
Large screens that a line does not name were inactive (follow-up assays come after a bar, where shown). Hits are enriched below; roughly 2.3% of the tested compounds scored in any of these assays.

OC[C@@H]1CN(Cc2ccco2)C[C@H](n2cnc3c(N4CCN(c5ccccc5)CC4)ncnc32)O1	none (no result: ATG4B inhibitor)
O=S(=O)(c1ccc(Cl)cc1)N1CCCC(C(F)(F)F)C1 (stereo unspecified)	none
COc1ccc(O)c(/C=N/NC(=S)Nc2cccc(S(=O)(=O)N(C)C)c2)c1	MPTP block 50.9 | Rh123 counter 83.5
Cc1c(Cl)cccc1NC(=O)CC1SCCNC1=O (stereo unspecified)	none
Cc1cccc(-c2noc(CN(C)C(=O)c3ccc4c(c3)OCO4)n2)c1	none
O=C(Cn1c(COc2ccccc2)nc2ccccc21)Nc1cc(Cl)cc(Cl)c1	MPTP block 92 | Rh123 counter 94
CCCCCCCCCCS(=O)(=O)N/N=C/c1ccc(O)cc1	MPTP block 79 | Rh123 counter 56
CC(OC(=O)Cc1ccc(F)cc1)C(=O)NCc1ccc2c(c1)OCO2 (stereo unspecified)	none
COc1ccccc1-c1noc2c1C(=O)N(Cc1cn(C3CCCC3)nn1)CC2	none (no result: ATG4B inhibitor)
CN(C)S(=O)(=O)c1cccc(NC(=S)Nc2ccc(Cl)cc2Cl)c1	MPTP block 90.5 | Rh123 counter 93.3
CC1=NN=C(c2ccccc2)C(c2c[nH]c3ccccc23)N1O (stereo unspecified)	none
Cc1ccc(NC(=O)Nc2cccc(C)n2)cc1	none
O=C(NNC(=O)c1cccc(O)c1)Nc1ccc([N+](=O)[O-])cc1	MPTP block 56 | Rh123 counter 36
COc1ccc(Br)cc1C1CC(=O)C(C)C(c2cc(Br)ccc2OC)N1 (stereo unspecified)	none
Cn1c(SCC(=O)N2CCCCCC2)nc2c(c1=O)SCC2	none
O=C(CSc1nc(-c2cccs2)cc(C(F)(F)F)n1)Nc1cc(OCC(F)(F)C(F)F)cc([N+](=O)[O-])c1	MPTP block 93 | Rh123 counter 80
Cc1ccc(C2C3=C(CC(C)(C)CC3=O)N=C3c4ccccc4C(=O)C32)cc1 (stereo unspecified)	MPTP block 86 | Rh123 counter 63
Cn1cc(S(=O)(=O)N2CCc3ccccc32)cc1C(=O)NC(C)(C)C	MPTP block 50 | Rh123 counter 80
CC(C)N1C(=O)CCC1C(=O)NCc1ccc(F)cc1Cl (stereo unspecified)	none
CCCOc1ccc2oc(=O)c3c(c2c1)CCCN3C(=O)CN1CCN(c2ncccn2)CC1	none
C=CCn1c(-c2ccc(S(=O)(=O)N3CCOCC3)cc2)csc1=Nc1ccccc1	MPTP block 58 | Rh123 counter 100
Cc1ccc(S(=O)(=O)N/N=C/c2cc([N+](=O)[O-])ccc2O)cc1[N+](=O)[O-]	MPTP block 72 | Rh123 counter 60
Cc1cccc(NC(=O)Nc2ccc([N+](=O)[O-])cc2)n1	MPTP block 69 | Rh123 counter 54
Cc1cc(CN2CCC(n3nccc3NC(=O)c3ccccc3Cl)CC2)cc(C)c1O	none
COc1cc(OC)cc(-c2oc(=O)c3cc(OC)c(OC)cc3c2C(F)(F)F)c1	none
COc1ccc(NCC(=O)Nc2ccc(C#N)cc2)cc1Cl	MPTP block 76 | Rh123 counter 84
O=c1cc(CSc2nnnn2-c2ccccc2)nc(Nc2ccc(F)cc2)[nH]1	MPTP block 56.1 | Rh123 counter 83.9
COc1ccc(Nc2ccnc(Nc3ccc(OC)cc3)n2)cc1	MPTP block 78 | Rh123 counter inactive | MPTP abs DR 11 | MPTP counter DR 35
c1ccc(-c2cc(-c3nc4ccccc4[nH]3)c3ccccc3n2)cc1	MPTP block 98 | Rh123 counter 83
Cc1ccc(Oc2ccc(C(=O)NCc3ccncc3)cc2)cc1	MPTP block 88 | Rh123 counter 75
O=C(Nc1nc(-c2ccccn2)cs1)C1CC(=O)N(c2ccc3c(c2)OCCO3)C1 (stereo unspecified)	none (no result: MT1-MMP act inh)
CS(=O)(=O)Nc1ccccc1C(=O)NCCSc1ccc(Cl)cc1	none
COc1cccc(/C=N/NC(=S)Nc2cccc(S(=O)(=O)N(C)C)c2)c1	none
Cc1noc(C)c1-c1ccc(C(=O)Nc2ccc(C(C)C)cc2)c2occc12	none (no result: ATG4B inhibitor)
